IDE inh: human IDE inhibitors in live cells, primary screen, fluorescence polarization, HEK cells, FAbetaB substrate; FAbetaB cleavage; inhibition, % at 5.59 µM; 320,000 tested, 0.41% active; AID 434962, 2010;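 active = percent inhibition above the average of all tested compounds plus 3 SD, set per screening campaign, cut at about 16% in these data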;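 note: IDE supplied by intact live HEK cells; FP after avidin binding of uncleaved biotin substrate so inhibition keeps polarization high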
Target sequence (P14735 whole entry, looked up): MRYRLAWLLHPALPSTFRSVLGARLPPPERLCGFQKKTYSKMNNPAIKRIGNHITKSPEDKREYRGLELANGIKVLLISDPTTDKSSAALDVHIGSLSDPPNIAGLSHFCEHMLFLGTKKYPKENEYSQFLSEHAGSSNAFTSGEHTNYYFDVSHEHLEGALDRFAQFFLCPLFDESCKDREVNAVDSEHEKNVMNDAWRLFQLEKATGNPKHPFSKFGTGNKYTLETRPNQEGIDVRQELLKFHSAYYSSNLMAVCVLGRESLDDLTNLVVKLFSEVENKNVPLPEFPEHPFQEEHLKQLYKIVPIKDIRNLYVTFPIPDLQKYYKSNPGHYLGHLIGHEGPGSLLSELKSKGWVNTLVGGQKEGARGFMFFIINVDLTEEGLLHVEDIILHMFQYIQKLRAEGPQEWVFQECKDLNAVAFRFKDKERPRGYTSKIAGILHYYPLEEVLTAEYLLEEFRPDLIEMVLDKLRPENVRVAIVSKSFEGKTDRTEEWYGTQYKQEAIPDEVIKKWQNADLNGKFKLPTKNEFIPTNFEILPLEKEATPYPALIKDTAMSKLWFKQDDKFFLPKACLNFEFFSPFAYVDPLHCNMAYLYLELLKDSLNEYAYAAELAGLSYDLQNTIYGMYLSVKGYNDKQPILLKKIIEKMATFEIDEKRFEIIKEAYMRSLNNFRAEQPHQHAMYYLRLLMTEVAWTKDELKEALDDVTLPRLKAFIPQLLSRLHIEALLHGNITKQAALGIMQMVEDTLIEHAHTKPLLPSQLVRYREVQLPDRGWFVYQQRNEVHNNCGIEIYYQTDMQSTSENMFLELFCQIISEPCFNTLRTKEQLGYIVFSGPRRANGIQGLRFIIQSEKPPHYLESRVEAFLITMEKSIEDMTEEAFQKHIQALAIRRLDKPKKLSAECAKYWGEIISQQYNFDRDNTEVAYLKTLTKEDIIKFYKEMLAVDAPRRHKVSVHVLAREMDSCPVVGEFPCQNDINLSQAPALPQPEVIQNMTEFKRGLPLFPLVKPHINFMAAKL
TPT1 inh: Candida albicans TPT1 enzyme inhibitors, primary screen, biochemical, fluorescence polarization. recombinant caTPT1, FP RNA substrate dephosphorylation. inhibition, % at 5 µM. 300,000 tested, 0.81% active. AID 1962, 2009;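 active = inhibition above the mean of all tested compounds plus 3 SD, set per screening campaign, cut at about 24% in these data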
proCasp3 act: activators of human procaspase-3 D3A mutant, primary screen, biochemical, absorbance, PC-3 D3A mutant, single concentration; recombinant procaspase-3 D3A, Ac-DEVD-pNA absorbance 405 nm; activation, % at 8.5 µM; 330,000 tested, 0.11% active;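 active = activation above the mean of all tested compounds plus 3 SD, cut at about 21% in these data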
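material = Procaspase-3 D3A mutant | probe or stimulus = Ac-DEVD-pNA | compound = single dose, 8.5 µM nominal compound, 0.8% DMSO | timing = 1 h preincubation, 2 h reaction | measured by = 405 nm absorbance of p-nitroaniline, reads at 0 and 120 min | benchmarks = DMSO-only low control, 5 µM PC-3 D3A high control | repeats = singlicate, each compound tested once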
proCasp7 act: procaspase-7 activators, primary screen, counter-screen for procaspase-3 activator project, biochemical, absorbance, HTS, human | 330,000 tested, 0.093% active | activation, % at 8.5 µM | recombinant procaspase-7, Ac-DEVD-pNA absorbance 405 nm; D23A/D198A/D206A triple mutant, cannot self-cleave; scale: DMSO 0, 5 µM enzyme 100;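 active = percent activation above the screen-wide mean plus 3 SD, cut at about 25% in these data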
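System: Uncleavable procaspase-7 mutant enzyme; Amount: 2 µM procaspase-7 mutant as dispensed; Schedule: 1 h compound preincubation, 2 h substrate cleavage, 25 °C; Measured by: 405 nm absorbance of p-nitroaniline; Evaluation: percent activation from buffer-corrected 0–120 min absorbance change; Control set: low DMSO alone, high DMSO plus 5 µM PC-7.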
IDE cell activ: human IDE activators in live cells, primary screen, fluorescence polarization, HEK cells, FAbeta-B substrate. Insulin-degrading enzyme (Homo sapiens), P14735. FAbeta-B cleavage; 0% vehicle, 100% cell-free pure enzyme wells. activation, % at 5.96 µM. 340,000 tested, 0.073% active. AID 493087, 2011;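 active = activation above the mean of all tested compounds plus 3 SD, set per screening campaign, cut at about 17% in these data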
TPT1 inh confirm: Candida albicans TPT1 inhibitors, confirmation, biochemical, fluorescence polarization, triplicate; shares compounds with TPT1 inh; recombinant caTPT1, RNase T1 coupled; inhibition, % at 5 µM; 2,400 tested, 74% active; AID 2149, 2009;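 active = inhibition above the primary screen limit, the mean inhibition of all tested compounds plus 3 SD, cut at about 25% in these data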
RNase T1 inh: RNase T1 inhibitors, counter-screen for TPT1 inhibitor project, biochemical, fluorescence polarization; shares compounds with TPT1 inh; RNase T1 cleavage, 1536-well; inhibition, % at 5 µM; 2,400 tested, 83% active;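 active = inhibition above the solvent-only control well mean plus 3 SD, limit set per screening run, cut at about 23% in these data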;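 note: inhibitors block cleavage so intact labeled substrate keeps polarization high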
IDE cell inh cf: human IDE inhibitors in live cells, confirmation, fluorescence polarization, HEK cells, FAbetaB substrate; shares compounds with IDE inh; 1,200 tested, 51% active; inhibition, % at 5.59 µM; FAbetaB cleavage; AID 435028, 2010;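 active = mean inhibition across triplicate wells above the cutoff set by the earlier primary insulin-degrading enzyme screen, cut at about 16% in these data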
HEK293 tox: cytotoxicity in HEK cells, cytotoxicity control for IDE inhibitor project, cell-based, luminescence; inhibition, % at 5.59 µM; 1,200 tested, 28% active; AID 449730, 2010; shares compounds with IDE inh; HEK293 cytotoxicity, ATP luminescence; in the data active = inhibition above about 22%
FP fluor counter: fluorescent or optically active artefacts, dose response, artefact control for IDE inhibitor project, biochemical, fluorescence polarization; AID 588718, 2011; IC50, µM; shares compounds with IDE inh; 30 tested, under 10 active; FP counterscreen for fluorescent artifacts, IDE probe project; call rule not given here
proCasp7 act trip: procaspase-7 activators, counter-screen for procaspase-3 activator project, biochemical, absorbance, triplicate, human. activation, % at 8.5 µM. shares compounds with proCasp3 act. recombinant procaspase-7, Ac-DEVD-pNA absorbance; asp23/198/206-to-Ala mutant, cannot self-cleave. 210 tested, under 10 active;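 active = mean activation above a set limit taken from an earlier procaspase-7 screen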
proCasp3 confirm: activators of human procaspase-3 D3A mutant, confirmation, biochemical, absorbance, PC-3 D3A mutant, triplicate | shares compounds with proCasp3 act | recombinant PC-3 D3A, Ac-DEVD-pNA absorbance 405 nm; 100% is higher-enzyme control | activation, % at 8.5 µM | 210 tested, 10% active;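 active = mean activation above a set limit carried over from the earlier primary screen, cut at about 22% in these data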
PC3 dual counter: procaspase-3 activators, counter-screen for dual procaspase-3/7 activator project, biochemical, absorbance, PC-3 D3A mutant, human. shares compounds with proCasp7 act. recombinant PC-3 D3A, Ac-DEVD-pNA absorbance 405 nm; aspartates 9, 28, 175 changed to alanine; 100% = enzyme control. activation, % at 8.5 µM. 290 tested, under 10 active. AID 493114, 2011;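 active = mean percent activation across triplicates above a set limit taken from the earlier primary procaspase-3 screen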
Procasp7 act: activation of procaspase-7 enzyme – biochemical, absorbance, human, dual procaspase-3/-7 activator project, confirmation. recombinant procaspase-7, Ac-DEVD-pNA absorbance 405 nm; D23A/D198A/D206A mutant that cannot self-cleave. activation, % at 8.5 µM. 290 tested, under 10 active. shares compounds with proCasp7 act;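 active = mean activation above a set limit carried over from the earlier primary screen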
Of the large screens only hits and unclear results are named; the others gave an inactive call (follow-up assays come after a bar, where shown). Hits are enriched below; roughly 1.2% of the tested compounds scored in any of these assays.

COc1ccc(C2=C/C(=C\c3cccc(OC(C)=O)c3)C(=O)O2)cc1	TPT1 inh 35.5, proCasp3 act 35.0 | TPT1 inh confirm 54.9 | RNase T1 inh 67.6 | proCasp7 act trip inactive | proCasp3 confirm inactive
COC(=O)c1c(NC(=O)Cc2cccs2)sc2c1CCCC2	none
N#C/C(=C/N1CCOCC1)c1ccccc1	none
CC(NC(=O)COC(=O)c1ccc(Br)o1)c1ccccc1 (stereo not drawn)	none (no result: IDE inh, TPT1 inh, proCasp3 act, proCasp7 act)
NS(=O)(=O)c1cccc(NS(=O)(=O)c2ccc(/C=C/C(=O)O)cc2)c1	none
O=C(N/N=C/c1sc2ccccc2c1O)c1ccccc1	IDE inh 33.9, TPT1 inh 135.4 | TPT1 inh confirm 135.3 | RNase T1 inh 127.6 | IDE cell inh cf 61.5 | HEK293 tox 114.9
CCOC(=O)C1=C(COC(=O)CCOc2ccc(C)cc2)NC(=O)NC1C (stereo not drawn)	none
Cc1ccc(C)c(N2C(=N)S/C(=C\c3ccc(-c4ccccc4C(=O)O)o3)C2=O)c1	IDE inh 32.3, TPT1 inh 58.9 | TPT1 inh confirm 40.6 | RNase T1 inh 53.0 | IDE cell inh cf 16.6 | HEK293 tox inactive | FP fluor counter inactive
O=c1c(O)c(-c2cccs2)oc2ccccc12	TPT1 inh 24.6, proCasp3 act 26.6 | TPT1 inh confirm 24.8 | RNase T1 inh 36.3 | proCasp7 act trip inactive | proCasp3 confirm inactive
CN(C)C(CNC(=O)C1CCN(S(=O)(=O)c2ccccc2C(F)(F)F)CC1)Cc1ccccc1 (stereo not drawn)	none (no result: IDE inh, TPT1 inh, proCasp3 act, proCasp7 act)
CN(C)c1ccc(/C=C(\C#N)C(=O)Nc2nc3c(s2)CCN(Cc2ccccc2)C3)cc1	IDE inh 38.1, TPT1 inh active | TPT1 inh confirm 131.8 | RNase T1 inh 146.2 | IDE cell inh cf 57.8 | HEK293 tox inactive
CCCCCCN1C=CC=C/C1=C\C=C(C#N)C#N	IDE inh 24.6, TPT1 inh 61.2 (no result: IDE cell activ) | TPT1 inh confirm 73.0 | RNase T1 inh 84.0 | IDE cell inh cf 35.2 | HEK293 tox inactive
CCN(CC)c1ccc2cc(-c3nnc(-c4ccccc4)o3)c(=O)oc2c1	IDE inh 36.2, TPT1 inh 117.1 | TPT1 inh confirm 122.2 | RNase T1 inh 114.9 | IDE cell inh cf 82.6 | HEK293 tox inactive
O=C(c1ccc(Cl)c(NC2=NC3CS(=O)(=O)CC3S2)c1)N1CCN(c2ccc(F)cc2)CC1 (stereo not drawn)	none
CCOC(=O)/C(C#N)=C\C=C1C=CN(C)C=C1	IDE inh 51.6, TPT1 inh 158.1 | TPT1 inh confirm 173.5 | RNase T1 inh 167.5 | IDE cell inh cf 38.4 | HEK293 tox inactive
COc1ccc(CCNC(=O)[C@H](C)N2C(=O)N3CCc4c([nH]c5ccccc45)[C@@]3(C)C2=O)cc1	none
COC(=O)c1cc(C(=O)OC)n(Cc2ccc(C)cc2)c1C	none
CC(C)c1ccc(NC(=O)CSc2n[nH]c(=O)n2-c2cccnc2)cc1	none
CCN1C(=O)[C@H]2[C@@H](c3ccc(-c4ccc(C(C)=O)cc4)cc3)N3CCC[C@@]3(C(=O)OC)[C@H]2C1=O	none
C/C(=N/NC(=O)c1ccncc1)c1cc2ccc(O)cc2oc1=O	IDE inh 20.8, TPT1 inh 59.5 | TPT1 inh confirm inactive | RNase T1 inh inactive | IDE cell inh cf 25.9 | HEK293 tox inactive
CCOC(=O)/C(C#N)=C/c1ccc(OC(=O)c2ccccn2)cc1	none
O=C(Nc1ccc2oc(-c3ccncc3)nc2c1)c1ccc2c(c1)OCO2	none
COc1ccc(CCNC(=O)COC(=O)c2ccccn2)cc1	none (no result: TPT1 inh)
COc1ccc(C(=O)N/N=C/c2sc3ccccc3c2O)cc1	IDE inh 17.3, TPT1 inh 139.1 | TPT1 inh confirm 145.1 | RNase T1 inh 135.5 | IDE cell inh cf 32.8 | HEK293 tox 86.7
O=C(C1=NN(c2ccccc2)C2C(=O)N(c3ccccc3Cl)C(=O)C12)c1ccccc1 (stereo not drawn)	IDE inh 24.0, TPT1 inh 31.4, proCasp3 act 30.3, proCasp7 act 47.5 | TPT1 inh confirm 31.9 | RNase T1 inh 46.0 | IDE cell inh cf 28.9 | HEK293 tox inactive | PC3 dual counter 45.5 | Procasp7 act 34.1

Bioassay records deposited in PubChem BioAssay by The Scripps Research Institute Molecular Screening Center.
